Values after ≈ are worked out from the molar mass of the structure shown.
Experiments:
[1] = Growth inhibition of differentiated human Caco2 cells assessed as mitochondrial activity measured after 72 hrs by MTT assay; type: cell-based; conditions: Caco-2, 72 h
In short: (§1)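 Seeded 20000 cells/well in DMEM+glutamax, NEAA, P/S, FBS; after 1 day treated 1, 5, 10, 25 μM in serum-free medium (DMSO under 0.1%) for 3 days. MTT (5 mg/ml in PBS) 2 h at 37 °C, 10% CO2 in dark; formazan dissolved in DMSO, absorbance 570 nm; triplicate; IC50 derived.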

[2] = Antioxidant activity assessed as trolox equivalent of ferric ion reducing activity using Fe3+-TPTZ by measuring Fe2+-TPTZ formation after 4 mins by UV-vis spectrophotometry based FRAP assay; type: functional
In short: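 FRAP reagent: 300 mM acetate buffer, 10 mM TPTZ in ethanol and 20 mM FeCl3 (in dilute HCl) combined 10:1:1, TPTZ and iron freshly made. Sample mixed 1:9 with reagent; absorbance 593 nm after 4 min. Expressed as trolox equivalents per μM from slope of linear plot versus analog concentration.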

Caco-2 [3] = experiment: Effect on oxidative stress in undifferentiated human Caco2 cells assessed as intracellular ROS level at 10 uM after overnight incubation by DCFH-DA staining based fluorescence assay relative to control; type: functional
In short: (§2)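 Cells grown in DMEM+glutamax, 1% NEAA, 1% P/S, 10% FBS; seeded 20000/well, treated at confluency overnight in serum-free medium, DMSO under 0.1% final. Loaded with 20 μM DCFH-DA 30 min at 37 °C, 10% CO2; washed, phenol red-free medium 1 h, then serum-free medium; fluorescence ex 485/em 535 nm. Percent of untreated; two-tailed unequal-variance t-test, n≥6.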

CHO [4] = experiment: Effect on oxidative stress in CHO cells assessed as intracellular ROS level at 10 uM after overnight incubation by DCFH-DA staining based fluorescence assay relative to control; type: functional, Cricetulus griseus; in short: as §2
[5] = Antioxidant activity assessed as inhibition of DPPH radical activity at 1 uM measured after 30 mins under dark conditions by spectrophotometric analysis relative to control; type: functional
[6] = Growth inhibition of human EAhy926 cells assessed as mitochondrial activity measured after 72 hrs by MTT assay; type: cell-based; conditions: EA.hy 926, 72 h; in short: as §1
[7] = Growth inhibition of human HT-29 cells assessed as mitochondrial activity measured after 72 hrs by MTT assay; type: functional, cell-based; conditions: HT-29, 72 h; in short: as §1
Caco-2 [8] = experiment: Effect on oxidative stress in undifferentiated human Caco2 cells assessed as intracellular ROS level at 1 uM after overnight incubation by DCFH-DA staining based fluorescence assay relative to control; type: functional; in short: as §2
EA.hy 926 [9] = experiment: Effect on oxidative stress in human EAhy926 cells assessed as intracellular ROS level at 1 uM after overnight incubation by DCFH-DA staining based fluorescence assay relative to control; type: functional; in short: as §2
[10] = Solubility of the compound in serum-free DMEM assessed as compound concentration required for crystal formation measured after 1 day by microscopic analysis; type: physicochemical; conditions: 24 h
In short: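 Compound at 0, 0.5, 1, 5, 10, 25 and 50 μM in serum-free DMEM incubated 1 day at 37 °C, 10% CO2, then examined for crystal formation.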

[11] = Growth inhibition of CHOK1 cells measured after 72 hrs by SRB assay; type: functional, cell-based; conditions: Cricetulus griseus, CHO-K1, 72 h
In short: (§3)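 20000 cells/well treated after 1 day at 1, 5, 10, 25 μM, serum-free, for 3 days. Fixed with 50% TCA 1 h at 4 °C, stained 30 min with 0.4% sulforhodamine B in 1% acetic acid, rinsed with 1% acetic acid, dye dissolved in 10 mM Tris, absorbance 490 nm; triplicate; IC50 derived.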

[12] = Growth inhibition of human EAhy926 cells measured after 72 hrs by SRB assay; type: cell-based; conditions: EA.hy 926, 72 h; in short: as §3
HT-29 [13] = experiment: Antioxidant activity in human HT-29 cells assessed as decrease in intracellular ROS level after overnight incubation by DCFH-DA staining based fluorescence assay
[14] = Growth inhibition of CHOK1 cells assessed as mitochondrial activity measured after 72 hrs by MTT assay; type: functional, cell-based; conditions: Cricetulus griseus, CHO-K1, 72 h; in short: as §1
[15] = Growth inhibition of human HT-29 cells measured after 72 hrs by SRB assay; type: functional, cell-based; conditions: HT-29, 72 h; in short: as §3
HT-29 [16] = experiment: Antioxidant activity in human HT-29 cells assessed as decrease in intracellular ROS level after overnight incubation by DCFH-DA staining based fluorescence assay; type: functional, cell-based; in short: as §2
[17] = Growth inhibition of undifferentiated human Caco2 cells assessed as mitochondrial activity measured after 72 hrs by MTT assay; type: functional, cell-based; conditions: Caco-2, 72 h; in short: as §1
[18] = Growth inhibition of differentiated human Caco2 cells measured after 72 hrs by SRB assay; type: cell-based; conditions: Caco-2, 72 h; in short: as §3
HT-29 [19] = experiment: Effect on oxidative stress in human HT-29 cells assessed as intracellular ROS level at 10 uM after overnight incubation by DCFH-DA staining based fluorescence assay relative to control; type: functional; in short: as §2
[20] = Growth inhibition of undifferentiated human Caco2 cells measured after 72 hrs by SRB assay; type: functional, cell-based; conditions: Caco-2, 72 h; in short: as §3
HT-29 [21] = experiment: Effect on oxidative stress in human HT-29 cells assessed as intracellular ROS level at 1 uM after overnight incubation by DCFH-DA staining based fluorescence assay relative to control; type: functional; in short: as §2
EA.hy 926 [22] = experiment: Effect on oxidative stress in human EAhy926 cells assessed as intracellular ROS level at 10 uM after overnight incubation by DCFH-DA staining based fluorescence assay relative to control; type: functional; in short: as §2
CHO [23] = experiment: Effect on oxidative stress in CHO cells assessed as intracellular ROS level at 1 uM after overnight incubation by DCFH-DA staining based fluorescence assay relative to control; type: functional, Cricetulus griseus; in short: as §2

Compound | solubility [10] | IC50 [1] | Activity [2] | Activity (Caco-2 [3]) | Activity (CHO [4]) | inhibition [5] | IC50 [6] | IC50 [7] | Activity (Caco-2 [8]) | Activity (EA.hy 926 [9]) | IC50 [11] | IC50 [12] | IC50 [14] | IC50 [15] | IC50 [17] | IC50 [18] | Activity (HT-29 [19]) | IC50 [20] | Activity (HT-29 [21]) | Activity (EA.hy 926 [22]) | other results
COc1cc(/C=C/C(=O)CC(=O)/C=C/c2ccc(O)c(OC)c2)ccc1O [CURCUMIN] | 0.5 µM (≈ 0.184 µg/mL) | > 25 µM | 1 µMequiv/µM | 77% | 97% | 0.15% | > 25 µM | > 25 µM | 84% | 91% | > 25 µM | > 25 µM | 7.5 µM | > 25 µM | > 25 µM | > 25 µM | 65% | > 25 µM | 67% | 88% | Activity (HT-29 [13]): Dose-dependent effect; Activity (HT-29 [16]): Dose-dependent effect; Activity (CHO [23]): 112%
O=C(/C=C(/C=C/c1ccc(O)cc1)NC1CCCCC1)/C=C/c1ccc(O)cc1 | 5 µM (≈ 1.95 µg/mL) | > 25 µM | 0.56 µMequiv/µM | 82% | 150% | 0.03% | 3.3 µM | 4 µM | 97% | 129% | 11.6 µM | 4.2 µM | 9.2 µM | 5.9 µM | 7.8 µM | > 25 µM | 80% | 6.9 µM | 77% | 299% | Activity (CHO [23]): 111%
CCCCNC(=C\C(=O)/C=C/c1ccc(O)c(OC)c1)/C=C/c1ccc(O)c(OC)c1 | 5 µM (≈ 2.12 µg/mL) | > 25 µM | 1.29 µMequiv/µM | 83% | 110% | 0.08% | > 25 µM | 19.7 µM | 91% | 110% | 20.4 µM | > 25 µM | 7 µM | 21.2 µM | > 25 µM | > 25 µM | 98% | 23.8 µM | 99% | 439% | Activity (CHO [23]): 129%

Further lines, with some results ahead:

solubility [10] | Compound | IC50 [1] | Activity [2] | Activity (Caco-2 [3]) | Activity (CHO [4]) | inhibition [5] | IC50 [6] | IC50 [7] | Activity (Caco-2 [8]) | Activity (EA.hy 926 [9]) | IC50 [11] | IC50 [12] | IC50 [14] | IC50 [15] | IC50 [17] | IC50 [18] | Activity (HT-29 [19]) | IC50 [20] | Activity (HT-29 [21]) | Activity (EA.hy 926 [22]) | other results
5 µM (≈ 2.54 µg/mL) | CCC(C)NC(=C\C(=O)/C=C/c1ccc(OC(C)=O)c(OC)c1)/C=C/c1ccc(OC(C)=O)c(OC)c1 (configuration not stated) | > 25 µM | 0 µMequiv/µM | 86% | 92% | 0% | > 25 µM | > 25 µM | 95% | 68% | > 25 µM | > 25 µM | > 25 µM | > 25 µM | > 25 µM | > 25 µM | 89% | 24 µM | 92% | 105% | Activity (CHO [23]): 88%
50 µM (≈ 20.5 µg/mL) | CCCNC(=C\C(=O)/C=C/c1ccc(O)c(OC)c1)/C=C/c1ccc(O)c(OC)c1 | > 25 µM | 0.87 µMequiv/µM | 88% | 118% | 0.1% | > 25 µM | 22.7 µM | 97% | 78% | > 25 µM | > 25 µM | > 25 µM | > 25 µM | > 25 µM | > 25 µM | 92% | 22 µM | 88% | 141% | Activity (CHO [23]): 116%

— ChEMBL document CHEMBL3872222, “Synthesis of novel curcuminoids accommodating a central β-enaminone motif and their impact on cell growth and oxidative stress” (Eur J Med Chem, 2016)
